# Most compounds without a hit are left out; they make up all but 3.3% or so of the library.
# FXN GAA850 act – increases GAA850 frataxin promoter reporter activity; HEK293 lucGAA850 FXN promoter luciferase reporter, 24 h; percent of 10 µM SAHA response; activation, % at 6 µM; hit rate 0.56% among 360,000; AID 540364;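 active means activation above the average of all compounds screened plus 3 SD, cutoff fixed separately per campaign, cut at about 7.5% in these data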;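 further: 0% = DMSO wells and 100% = 10 µM SAHA wells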
# STAT3 act – STAT3 signaling activation | U3A cells, IL-6 STAT3-luciferase reporter, luminescence; 100% = signal with IL-6 EC80 alone | activation (% of control), % at 5.6 µM | hit rate 0.91% among 190,000 | AID 871;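 active means activation above the screen-wide mean of compound activation plus 3 SD, cut at about 130% in these data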;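 further: 0% = background luminescence of wells with medium and substrate only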
#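 Assay system – human STAT1-deficient U3A cells with stable STAT3-luciferase reporter · Also added – IL-6 (33 ng/mL) · Schedule – compound 1 h, then IL-6 6 h at 37 °C · Technique – reporter luminescence signal · Evaluation – % activation versus median of IL-6-stimulated wells · Benchmarks – IL-6-only wells as 100% reference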
# ABCB6 inh MLPCN – blocks the human ABCB6 transporter | fluorescence ratio to DMSO, % at 10 µM | AID 602162 | Q9NP58 | hit rate 0.19% among 360,000 | K562-ABCB6 porphyrin accumulation, flow cytometry, 1 h; hits give low values;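 active means fluorescence ratio to DMSO below 75%, the collection mean minus 3 SD; inconclusive means too few cells collected in the well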;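 further: signal is porphyrin accumulated inside mitochondria; 100% equals median channel fluorescence of DMSO control wells; lower ratio means ABCB6 inhibition with less porphyrin fluorescence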
# AHR activator – activators of human aryl hydrocarbon receptor; AID 2796; P35869; activation, % at 5 µM; hit rate 2.5% among 320,000; AHR-responsive luciferase reporter cells, luminescence; in the data active means activation above about 47%;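 further: 0% = vehicle wells and 100% = reference agonist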
# Target sequence (P35869 whole entry, looked up): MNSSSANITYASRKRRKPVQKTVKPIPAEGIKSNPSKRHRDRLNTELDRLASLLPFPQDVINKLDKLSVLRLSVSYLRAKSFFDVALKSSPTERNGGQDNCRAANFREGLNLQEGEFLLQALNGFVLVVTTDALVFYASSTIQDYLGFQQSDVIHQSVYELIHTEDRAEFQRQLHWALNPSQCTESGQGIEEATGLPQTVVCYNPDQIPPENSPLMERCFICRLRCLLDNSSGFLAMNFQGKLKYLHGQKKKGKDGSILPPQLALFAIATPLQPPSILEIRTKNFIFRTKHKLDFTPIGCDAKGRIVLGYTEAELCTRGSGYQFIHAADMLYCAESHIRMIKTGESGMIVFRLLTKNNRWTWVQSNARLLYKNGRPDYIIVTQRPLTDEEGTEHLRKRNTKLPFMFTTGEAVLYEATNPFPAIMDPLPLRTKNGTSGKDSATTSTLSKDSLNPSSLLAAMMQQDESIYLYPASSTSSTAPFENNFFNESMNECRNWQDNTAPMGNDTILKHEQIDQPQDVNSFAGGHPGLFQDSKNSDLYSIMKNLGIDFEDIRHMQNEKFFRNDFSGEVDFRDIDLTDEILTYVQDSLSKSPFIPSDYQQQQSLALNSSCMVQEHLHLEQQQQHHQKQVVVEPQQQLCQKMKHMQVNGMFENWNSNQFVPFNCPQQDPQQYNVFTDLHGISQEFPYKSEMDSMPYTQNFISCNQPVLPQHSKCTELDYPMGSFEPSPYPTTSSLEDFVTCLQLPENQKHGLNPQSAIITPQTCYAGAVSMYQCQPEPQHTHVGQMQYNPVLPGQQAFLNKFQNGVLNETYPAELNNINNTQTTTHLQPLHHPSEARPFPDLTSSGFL
# Active calls of the source: *; i = inactive; ? = inconclusive; . = no result shown.
SMILES,FXN GAA850 act,STAT3 act,ABCB6 inh MLPCN,AHR activator
Cn1cc(CNC(=O)C23CC4CC(CC(C4)C2)C3)cn1,2.0,95.7,90.0,4.6
CCOC(=O)C(=O)Nc1ccc(OC)c(Cl)c1,0.3,91.0,105.0,20.6
O=C(Nc1ccccc1)Nc1sccc1-c1nc2ccccc2s1,-0.5,.,106.0,71.9*
Cc1cc(NCCCn2ccnc2)n2nc(C)c(-c3ccc(Cl)cc3)c2n1,-1.8,107.1,99.0,48.4*
CCC(=O)Nc1cc2nn(-c3ccccc3)nc2cc1Cl,6.3,82.4,92.0,50.7*
O=C1N(CCCCN2C(=O)C3(OCCO3)c3ccccc32)c2ccccc2C12OCCO2,-2.3,100.2,104.0,59.9*
COc1cc(C#Cc2c(-c3cncn3C)n(C)c3ccc(-c4ccc(OC)c(OC)c4)cc23)cc(OC)c1,4.2,.,93.0,68.5*
Cc1cc(C(=O)CSc2nc3ccc(Cl)cc3[nH]2)c(C)n1C,5.2,83.4,95.0,78.5*
COC(=O)CCN(c1ccccc1)S(=O)(=O)c1cc(-c2cc(C)no2)ccc1C,-0.1,.,100.0,-0.4
CCN(CC)C(=O)c1[nH]cnc1C(=O)Nc1cccc(Cl)c1,-1.2,.,101.0,67.2*
CCCc1nc(SCc2cccnc2)c2c(=O)n(C)c(=O)n(C)c2n1,3.8,109.4,95.0,51.9*
Clc1ccccc1-c1nnc2sc(-c3ccc4c(c3)OCO4)nn12,-1.3,106.1,100.0,56.1*
CC(C)(C)c1ccc(-n2ncc3c2CCCC3NC(=O)C2(C(N)=O)CC2)cc1 (stereo not given),-2.1,.,103.0,-7.2
O=c1[nH]c2ccccc2nc1CCc1ccccc1,6.2,91.6,102.0,58.3*
CN(C)/C=N/c1c(C#N)cnn1-c1ccccc1,-0.9,105.2,91.0,11.4
COc1cc([N+](=O)[O-])ccc1NC(=O)CN1C(=O)NC2(CCCCC2C)C1=O (stereo not given),1.7,.,101.0,.
CCCCCn1c(=N)n(CC(O)COc2ccccc2OC)c2ccccc21 (stereo not given),-8.2,106.7,104.0,48.8*
CCCCN=C(Nc1ccc(Cl)cc1)c1cccnc1,0.7,97.5,98.0,88.5*
CCOCCCNC(=O)C1c2ccccc2C(=O)N2CCc3ccccc3C12 (stereo not given),-0.2,108.4,99.0,76.2*
COc1cc(/C=N/NC(=O)c2cc(-c3ccccc3)sc2N)cc(OC)c1OC,.,.,.,49.3*
Cn1c(CNc2cccc(Cl)c2)nnc1SCC#N,-0.7,103.8,95.0,21.1
c1csc(-c2nn3c(C4COc5ccccc5O4)nnc3s2)c1 (stereo not given),7.1,119.8,97.0,61.8*
COc1ccc(C(=O)NNC(=O)COc2ccc(Cl)cc2)c(OC)c1,0.7,.,98.0,72.7*
CCn1nnnc1NCc1c(OC)ccc2ccccc12,0.5,100.3,102.0,5.7
NS(=O)(=O)c1ccc(N/N=C/c2ccc3c(c2)OCO3)c([N+](=O)[O-])c1,2.3,99.6,101.0,113.9*
SMILES,FXN GAA850 act,STAT3 act,ABCB6 inh MLPCN,AHR activator
CN(C)S(=O)(=O)c1ccc(C(=O)NCCN2C(=O)S/C(=C\c3cccnc3)C2=O)cc1,0.2,101.8,92.0,-0.5
O=C(Nc1ccc2c(c1)OCO2)c1cc(C2CCCN(C(=O)C3CCCCC3)C2)on1 (stereo not given),-0.9,.,96.0,.
COc1nc(N/N=C/c2ccc(C)cc2)nc(N2CCCCC2)n1,0.5,100.7,94.0,8.0
CN(CC(=O)NC1CCCC1)S(=O)(=O)c1cccc(Cl)c1,2.1,.,99.0,-3.3
Cc1ccc(S(=O)(=O)NCC(=O)OCC(=O)NC2CCCCC2)cc1,1.5,.,103.0,-0.1
CCOc1ccc(N(C)S(=O)(=O)c2ccc3[nH]cc(C(=O)NCCOC)c(=O)c3c2)cc1,0.0,100.0,101.0,30.3
Cc1cccc(C)c1NC(=O)c1c[nH]c2ccccc12,1.1,.,96.0,54.9*
CC(C)CN(C)C(=O)CC1C(=O)NCCN1C (stereo not given),1.2,95.3,103.0,1.8
CC1(C)Cc2c(c(N3CCOCC3)nc3sc(C(N)=O)c(N)c23)CO1,0.2,.,96.0,1.4
O=C(CCC(=O)Nc1ccc(F)cc1)N/N=C/c1c[nH]c2ccccc12,-0.3,104.6,102.0,50.3*
CN1C(=O)/C(=C/c2cn(CC(=O)N3CCCCC3)c3ccccc23)NC1=S,-0.2,.,113.0,.
O=C(CNc1ccccc1)N/N=C/c1c[nH]c2ccccc12,0.2,112.3,i,50.4*
O=C(CN1C(=O)NC2(CCc3ccccc32)C1=O)Nc1ccccc1Cl (stereo not given),-2.2,.,98.0,1.9
Cc1ccccc1-c1nc2cc(Cl)ccc2o1,2.4,126.6,99.0,74.9*
Cc1ccc2c(c1)cc1c(=O)n(CC(=O)NCCN3CCCC3)nc(C)n12,0.0,.,98.0,2.0
Fc1ccc(NC(=S)Nc2ccc(Cl)cc2Cl)cc1,.,64.7,.,-2.2
O=C(NC(=S)Nc1ccccc1N1CCCC1)c1ccccc1[N+](=O)[O-],3.3,96.8,99.0,5.6
COc1ccc(-c2nc(NC3=NCCCCC3)sc2C)cc1,1.8,107.4,99.0,73.1*
Cc1ccc(C(=O)N/C(=C\c2ccc(-c3ccccc3[N+](=O)[O-])o2)C(=O)NCCN(C)C)cc1,0.2,.,99.0,51.8*
O=C(NCc1ccc(Cl)cc1)c1cccc(NC2=NC3CS(=O)(=O)CC3S2)c1 (stereo not given),0.6,.,98.0,-1.4
CC(C)(C)CN1CCN(CC#Cc2ccccc2)CC1CCO (stereo not given),1.1,.,100.0,59.1*
Cc1cccc(NC(=O)c2cc(-c3ccc(C)s3)nc3ccccc23)n1,-5.0,95.7,91.0,56.2*
Cc1cccnc1NC(=S)NC(=O)/C=C/c1ccco1,1.0,96.2,104.0,16.6
COc1cc(OC)cc(-c2cc(N)n(S(=O)(=O)Cc3ccccc3)n2)c1,0.6,98.9,98.0,62.9*
COc1ccc([C@@H]2[C@@H]3C(=O)N(C(C)(C)C)C(=O)[C@@H]3[C@]3(CC(C)C)C(=O)N(c4ccc(C(F)(F)F)cc4)C(=O)N23)cc1,2.0,.,99.0,2.1
SMILES,FXN GAA850 act,STAT3 act,ABCB6 inh MLPCN,AHR activator
COc1cc2c(cc1NC(=O)CSc1cccc[n+]1[O-])oc1ccccc12,1.2,103.8,99.0,79.9*
Cc1ccc2nc(SCC(=O)c3cc(C)n(C)c3C)[nH]c2c1,-0.1,84.3,101.0,51.7*
COC(CN1C(=O)C(=O)/C(=C(/O)c2ccccc2)C1c1ccccn1)OC (stereo not given),1.2,106.8,105.0,-0.7
CS(=O)(=O)c1ccc(S(=O)CC(=O)Oc2ccc(Cl)cc2)c([N+](=O)[O-])c1 (stereo not given),.,134.6*,.,0.3
Cn1c(/C(C#N)=C(\O)c2ccc(Br)s2)nc2ccccc21,3.8,.,91.0,51.5*
Fc1ccc(NC(=S)NCc2ccccc2Cl)cc1,0.6,88.2,62.0*,-3.7
O=C(NCc1ccccc1)c1c[nH]c2cc3c(cc2c1=O)OCCO3,2.5,115.4,96.0,77.2*
Cc1ccc2c(c1)sc(=NC(=O)C1CC1)n2C,4.0,.,92.0,53.8*
CCCNC(=O)c1c[nH]c2ccc(S(=O)(=O)N(C)c3ccc(OCC)cc3)cc2c1=O,.,94.1,.,54.2*
O=C(Nc1nc2ccccc2[nH]1)c1cc2ccccc2o1,2.5,79.5,97.0,56.4*
Cc1nn(C)cc1C(=O)Nc1ccc2c(c1)OCCO2,-3.7,.,100.0,47.5*

# Source: PubChem BioAssay
